Experimental data published in ChEMBL document CHEMBL1275536, “Efficacy of single-dose liposomal amphotericin B or micafungin prophylaxis in a neutropenic murine model of invasive pulmonary aspergillosis” (2008).
Active and inactive are the calls of the source. The rule behind the calls is not given here. Starred links: 1 amine or outer side, 2 acyl side, 3 side chain; linkers in the order of their positions; H or OH if unused. Positions of bridges follow the written chain, without caps; N, C: chain ends. Non-standard residues stand in square brackets, D forms with d. Residues, ends and D or L forms follow the SMILES beside them. *: point of attachment. hTyr(3S-OH,4S-OH,3'-OSO3H) = N[C@H](C(=O)O)[C@H](O)[C@@H](O)c1ccc(O)c(OS(=O)(=O)O)c1; Orn(4R-OH,5R-OH) = O=C([C@H](C[C@@H](O)[C@@H](O)N[*:3])N[*:1])[*:2]; Pro(3S-OH,4S-Me) = C[C@H]1CN[C@H](C(=O)O)[C@H]1O; X1 = CCCCCOc1ccc(-c2cc(-c3ccc(C(=O)*)cc3)no2)cc1; Gln(3R-OH) = NC(=O)C[C@@H](O)[C@H](N)C(=O)O; Hyp = O=C(O)[C@@H]1C[C@@H](O)CN1

What was measured:
[1] = system: Aspergillus fumigatus; test: Antifungal activity against Aspergillus fumigatus 293 by broth-microdilution; format: functional; settings: read-out: MEC
How it was run: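 Broth microdilution following CLSI (NCCLS) approved standard M38-A. Amphotericin B read as MIC; micafungin read as minimum effective concentration.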

[2] = system: Aspergillus fumigatus; test: Antifungal activity against Aspergillus fumigatus 293 infected in neutropenic BALB/c mouse lung assessed as swollen dysmorphic hyphal clusters at 10 mg/kg, ip administered as single dose 24 hrs before infection by light microscopy; format: functional, organism-based; design: dose 10 mg/kg
How it was run: (§1)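 Repeat experiments in the neutropenic intranasal-challenge model, five mice per dose, single i.p. dose 24 h pre-infection. Day +7 lungs fixed in 10% formaldehyde and stained with Grocott methenamine silver. Hyphal morphology and density assessed by light microscopy at ×100 and ×400.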

[3] = system: Aspergillus fumigatus; test: Antifungal activity against Aspergillus fumigatus 293 infected in neutropenic BALB/c mouse assessed as mouse survival at 20 mg/kg, ip administered as single dose 24 hrs before infection measured after 7 days relative to untreated control; format: functional; settings: route intraperitoneal
How it was run: (§2)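 Female BALB/c mice, 8 weeks old, 18-22 g. Neutropenia by cyclophosphamide 150 mg/kg i.p. on days −4, −1 and +3, plus cortisone acetate 250 mg/kg i.p. on day −1. Under isoflurane, 2.5 × 10^6 conidia given intranasally. Drug diluted in D5W, given once i.p. 24 h pre-infection; D5W controls; n = 20/group. Morbidity monitored 7 days; log-rank test.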

[4] = system: Aspergillus fumigatus; test: Antifungal activity against Aspergillus fumigatus 293 infected in neutropenic BALB/c mouse lung assessed as swollen dysmorphic hyphal clusters at 20 mg/kg, ip administered as single dose 24 hrs before infection by light microscopy; format: functional, organism-based; design: dose 20 mg/kg; how it was run: as §1
[5] = system: Aspergillus fumigatus; test: Antifungal activity against Aspergillus fumigatus 293 by Etest; format: functional
How it was run: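 Susceptibility of A. fumigatus 293 by Etest. Amphotericin B read as MIC; micafungin read as minimum effective concentration.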

[6] = system: Aspergillus fumigatus; test: Antifungal activity against Aspergillus fumigatus 293 infected in neutropenic BALB/c mouse lung assessed as log reduction in fungal burden at 10 mg/kg, ip administered as single dose 24 hrs before infection; format: functional; settings: route intraperitoneal
How it was run: (§3)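 Same neutropenic BALB/c intranasal-challenge model; single i.p. dose in D5W given 24 h pre-infection; D5W controls. Lungs from 10-20 mice/group taken at day +7, or earlier at moribund euthanasia. A. fumigatus DNA quantified by real-time PCR as conidial equivalents; reduction expressed as log10 of median versus control.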

[7] = system: Aspergillus fumigatus; test: Antifungal activity against Aspergillus fumigatus 293 infected in neutropenic BALB/c mouse lung assessed as log reduction in fungal burden at 20 mg/kg, ip administered as single dose 24 hrs before infection; format: functional; settings: route intraperitoneal; how it was run: as §3
[8] = system: Aspergillus fumigatus; test: Antifungal activity against Aspergillus fumigatus 293 infected in neutropenic BALB/c mouse assessed as mouse survival at 5 mg/kg, ip administered as single dose 24 hrs prior to infection measured after 7 days relative to untreated control; format: functional; settings: route intraperitoneal; how it was run: as §2
[9] = system: Aspergillus fumigatus; test: Antifungal activity against Aspergillus fumigatus 293 infected in neutropenic BALB/c mouse lung assessed as log reduction in fungal burden at 5 mg/kg, ip administered as single dose 24 hrs before infection; format: functional; settings: route intraperitoneal; how it was run: as §3

SMILES	minimal effective concentration [1] [µg/mL]	Activity [2]	Activity [3] [%]	Activity [4]	MEC [5] [µg/mL]	FC [6]	FC [7]	Activity [8] [%]	FC [9]
C[C@@H]1[C@H](O)[C@@H](C)/C=C/C=C/C=C/C=C/C=C/C=C/C=C/[C@H](O[C@@H]2O[C@H](C)[C@@H](O)[C@H](N)[C@@H]2O)C[C@@H]2O[C@](O)(C[C@@H](O)C[C@@H](O)[C@H](O)CC[C@@H](O)C[C@@H](O)CC(=O)O[C@H]1C)C[C@H](O)[C@H]2C(=O)O [AMPHOTERICIN B]	0.25								
CCCCCOc1ccc(-c2cc(-c3ccc(C(=O)N[C@H]4C[C@@H](O)[C@@H](O)NC(=O)[C@@H]5[C@@H](O)[C@@H](C)CN5C(=O)[C@H]([C@H](O)CC(N)=O)NC(=O)[C@H]([C@H](O)[C@@H](O)c5ccc(O)c(OS(=O)(=O)O)c5)NC(=O)[C@@H]5C[C@@H](O)CN5C(=O)[C@H]([C@@H](C)O)NC4=O)cc3)no2)cc1 [MICAFUNGIN] (X1-[Orn(4R-OH,5R-OH)]T[Hyp][hTyr(3S-OH,4S-OH,3'-OSO3H)][Gln(3R-OH)][Pro(3S-OH,4S-Me)]; lactam 1-C)	0.25	Active	55	Active	0.25	1.3	0.7	55	1.3
